# ChEMBL document CHEMBL1126715, “Synthesis and tissue distribution of (m-[125I]iodobenzyl)trozamicol ([125I]MIBT): potential radioligand for mapping central cholinergic innervation” (J Med Chem, 1993)
# Experiments:
# [1] = species on record: Rattus norvegicus; assay: Tissue distribution in rat brain after 5 minutes (n=3); format: ADME, organism-based; conditions: in vivo
# Summary of the method: (§1)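 Male Wistar rats (200-350 g) under ether anesthesia; radiotracer (3-5 μCi in 0.1 mL 50% aqueous ethanol) given iv. At 5, 30, 60 and 180 min, blood was drawn by cardiac puncture and animals were killed by cardiectomy. Organs were weighed and γ-counted against a 1:100 dilution of the injected dose. Results are given as % injected dose/g tissue; ratios are taken between tissue levels.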
# [2] = species on record: Rattus norvegicus; assay: Tissue distribution in rat thyroid after 30 minutes (n=3); format: ADME, organism-based, Thyroid gland; conditions: in vivo, 0.5 h; summary of the method: as §1
# [3] = species on record: Rattus norvegicus; assay: Tissue distribution in rat lung after 180 minutes (n=3); format: ADME, organism-based; conditions: in vivo, 3 h
# Summary of the method: (§2)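 Male Wistar rats (200-350 g) under ether, iv [125I]tracer (3-5 μCi in 0.1 mL 50% aqueous EtOH). At 5, 30, 60 or 180 min, blood taken by cardiac puncture and the rat killed by cardiectomy. Organs weighed and γ-counted against 1:100 dilutions of the injected dose; results in % injected dose/g, with range.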
# [4] = species on record: Rattus norvegicus; assay: Tissue distribution in rat lung after 30 minutes (n=3); format: ADME, organism-based; conditions: in vivo, 0.5 h; summary of the method: as §1
# [5] = species on record: Rattus norvegicus; assay: Tissue distribution in rat liver after 180 minutes (n=3); format: ADME, organism-based; conditions: in vivo, 3 h; summary of the method: as §2
# [6] = species on record: Rattus norvegicus; assay: Tissue distribution in rat kidney after 5 minutes (n=3); format: ADME, organism-based; conditions: in vivo; summary of the method: as §1
# [7] = species on record: Rattus norvegicus; assay: Tissue distribution in rat spleen after 180 minutes (n=3); format: ADME, organism-based; conditions: in vivo, 3 h; summary of the method: as §1
# [8] = species on record: Rattus norvegicus; assay: Ratio of tissue distribution between rat brain and blood after 30 min; format: ADME, organism-based; conditions: 0.5 h
# Summary of the method: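 Male Wistar rats (200-350 g) under ether anesthesia, iv radiotracer (3-5 μCi in 0.1 mL 50% aqueous ethanol). At 5, 30, 60, 180 min blood taken by cardiac puncture, animal killed by cardiectomy; organs weighed, γ-counted against 1:100 injected-dose dilution; % injected dose/g tissue; brain/blood ratio.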
# [9] = species on record: Rattus norvegicus; assay: Tissue distribution in rat muscle after 60 minutes (n=3); format: ADME, organism-based; conditions: in vivo, 1 h; summary of the method: as §2
# [10] = Ratio of effect of vesamicol on the accumulation between rat brain and blood in group 1; format: ADME, organism-based
# Summary of the method: (§3)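 Male Wistar rats (n = 4/group) given iv vehicle (100 μL 50% aqueous EtOH) or dl-vesamicol (1.01 μmol/kg); 15 min later iv radiotracer (2.0 μCi in 100 μL 50% aqueous EtOH); killed 30 min post-tracer. Blood by cardiac puncture, organs weighed and γ-counted vs 1:100 injected-dose dilution; % dose/g tissue (range); tissue/blood ratios.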
# [11] = species on record: Rattus norvegicus; assay: Tissue distribution in rat muscle after 180 minutes (n=3); format: ADME, organism-based; conditions: in vivo, 3 h; summary of the method: as §1
# [12] = species on record: Rattus norvegicus; assay: Effect of vesamicol on the accumulation in rat blood in group 1 (n=3); format: ADME, organism-based; conditions: in vivo
# [13] = species on record: Rattus norvegicus; assay: Tissue distribution in rat kidney after 30 minutes (n=3); format: ADME, organism-based; conditions: in vivo, 0.5 h; summary of the method: as §1
# [14] = species on record: Rattus norvegicus; assay: Tissue distribution in rat spleen after 5 minutes (n=3); format: ADME, organism-based; conditions: in vivo; summary of the method: as §2
# [15] = species on record: Rattus norvegicus; assay: Tissue distribution in rat brain after 30 minutes (n=3); format: ADME, organism-based; conditions: in vivo, 0.5 h; summary of the method: as §1
# [16] = species on record: Rattus norvegicus; assay: Effect of vesamicol on the accumulation in rat liver in group 2 (n=3); format: ADME, organism-based; conditions: in vivo
# [17] = species on record: Rattus norvegicus; assay: Tissue distribution in rat muscle after 5 minutes (n=3); format: ADME, organism-based; conditions: in vivo; summary of the method: as §1
# [18] = species on record: Rattus norvegicus; assay: Tissue distribution in rat liver after 5 minutes (n=3); format: ADME, organism-based; conditions: in vivo; summary of the method: as §2
# [19] = species on record: Rattus norvegicus; assay: Effect of vesamicol on the accumulation in rat muscle in group 1 (n=3); format: ADME, organism-based, Muscle tissue; conditions: in vivo; summary of the method: as §3
# [20] = species on record: Rattus norvegicus; assay: Effect of vesamicol on the accumulation in rat thyroid in group 1 (n=3); format: ADME, organism-based, Thyroid gland; conditions: in vivo; summary of the method: as §3
# [21] = species on record: Rattus norvegicus; assay: Effect of vesamicol on the accumulation in rat liver in group 1 ([…]); format: ADME, organism-based; conditions: in vivo; summary of the method: as §3
# [22] = species on record: Rattus norvegicus; assay: Tissue distribution in rat thyroid after 60 minutes (n=3); format: ADME, organism-based, Thyroid gland; conditions: in vivo, 1 h; summary of the method: as §1
# [23] = species on record: Rattus norvegicus; assay: Effect of vesamicol on the accumulation in rat kidney in group 2 (n=3); format: ADME, organism-based; conditions: in vivo
# [24] = species on record: Rattus norvegicus; assay: Tissue distribution in rat kidney after 180 minutes (n=3); format: ADME, organism-based; conditions: in vivo, 3 h; summary of the method: as §1
# [25] = species on record: Rattus norvegicus; assay: Tissue distribution in rat lung after 60 minutes (n=3); format: ADME, organism-based; conditions: in vivo, 1 h; summary of the method: as §1
# [26] = species on record: Rattus norvegicus; assay: Tissue distribution in rat blood after 5 minutes (n=3); format: ADME, organism-based; conditions: in vivo; summary of the method: as §1
# [27] = species on record: Rattus norvegicus; assay: Effect of vesamicol on the accumulation in rat lung in group 1 (n=3); format: ADME, organism-based; conditions: in vivo; summary of the method: as §3
# [28] = species on record: Rattus norvegicus; assay: Tissue distribution in rat heart after 5 minutes (n=3); format: ADME, organism-based; conditions: in vivo; summary of the method: as §1
# [29] = species on record: Rattus norvegicus; assay: Tissue distribution in rat blood after 60 minutes (n=3); format: ADME, organism-based; conditions: in vivo, 1 h; summary of the method: as §2
# [30] = species on record: Rattus norvegicus; assay: Effect of vesamicol on the accumulation in rat heart in group 1 […]; format: ADME, organism-based; conditions: in vivo; summary of the method: as §3
# [31] = species on record: Rattus norvegicus; assay: Tissue distribution in rat liver after 60 minutes (n=3); format: ADME, organism-based; conditions: in vivo, 1 h; summary of the method: as §1
# [32] = species on record: Rattus norvegicus; assay: Tissue distribution in rat spleen after 60 minutes (n=3); format: ADME, organism-based; conditions: in vivo, 1 h; summary of the method: as §1
# [33] = Ratio of effect of vesamicol on the accumulation between rat heart and blood in group 2; format: ADME, organism-based; summary of the method: as §3
# [34] = species on record: Rattus norvegicus; assay: Effect of vesamicol on the accumulation in rat heart in group 2 (n=3); format: ADME, organism-based; conditions: in vivo; summary of the method: as §3
# [35] = species on record: Rattus norvegicus; assay: Ratio of tissue distribution between rat brain and blood after 60 min; format: ADME, organism-based; conditions: 1 h; summary of the method: as §1
compound,measurement,setting,value
O[C@@H]1CCN(Cc2cccc([125I])c2)C[C@H]1N1CCC(c2ccccc2)CC1 (stereo in doubt; (-)),Dose/g,[1],0.92%
same,Dose/g,[2],3.15%
same,Dose/g,[3],2.01%
same,Dose/g,[4],3.21%
same,Dose/g,[5],2.23%
same,Dose/g,[6],3.71%
same,Dose/g,[7],1.28%
same,Ratio,[8],9.06
same,Dose/g,[9],0.28%
same,Kp,[10],6.45
same,Dose/g,[11],0.27%
same,Dose/g,[12],0.11%
same,Dose/g,[13],3.53%
same,Dose/g,[14],1.04%
same,Dose/g,[15],0.99%
same,Dose/g,[16],1.89%
same,Dose/g,[17],0.46%
same,Dose/g,[18],2.07%
same,Dose/g,[19],0.18%
same,Dose/g,[20],2.62%
same,Dose/g,[21],1.91%
same,Dose/g,[22],5.87%
same,Dose/g,[23],1.13%
same,Dose/g,[24],3.27%
same,Dose/g,[25],2.41%
same,Dose/g,[26],0.22%
same,Dose/g,[27],2.36%
same,Dose/g,[28],1.32%
same,Dose/g,[29],0.1%
same,Dose/g,[30],0.59%
same,Dose/g,[31],2.63%
same,Dose/g,[32],1.17%
same,Kp,[33],2.4
same,Dose/g,[34],0.3%
same,Ratio,[35],8.51
